Test results: ChEMBL document CHEMBL1146352, “Synthesis of furopyrazole analogs of 1-benzyl-3-(5-hydroxymethyl-2-furyl)indazole (YC-1) as novel anti-leukemia agents” (2007)
Calls of active or inactive are those of the source. The calls are words filed in the database; no cut-off is given here.

Tests used:
HT60 = test: Induction of apoptosis in […] cells at 26 uM after 48 hrs; assay type: functional, cell-based; conditions: Homo sapiens
In short: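 HL-60 cells were cultured 72 h or 48 h with compound, with 0.1% (v/v) DMSO as the control. Nuclei were stained with DAPI and examined microscopically (400×) for nuclear shrinkage and chromatin condensation.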

HL-60 [1] = test: Induction of HL60 cell differentiation assessed as nitroblue tetrazolium reduction activity at 26 uM after 72 hrs; assay type: functional, Homo sapiens; design: scale not given: the % may be the effect or the level left
In short: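 Cells treated 72 h (ATRA co-treatment at 1 µM where stated) were suspended in HBSS at 1 × 10⁶ cells/mL. Mixed with an equal volume of HBSS stock containing 1 mg/ml NBT and 5 µg/mL TPA, then held 30 min at 37 °C. Cells with formazan deposits were counted microscopically, at least 200 cells. Three experiments, each in duplicate.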

HL-60 (Homo sapiens) = test: Induction of apoptosis in HL-60 cells after 72 hrs
HL-60 [2] = test: Cytotoxicity against HL60 cells by Propidium iodide exclusion assay; assay type: functional; conditions: Homo sapiens, read-out: ED50 (the source's name)
In short: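 HL-60 cells seeded at 2.5 × 10⁵ cells/mL and treated at a range of concentrations for 24, 48 and 72 h at 37 °C. Viable cells were scored by propidium iodide exclusion on flow cytometry. Viability is given as the ratio of treated to control cells. ED50 derived; three independent experiments, mean ± SD.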

Structure (SMILES) | AD50 (HT60) | Activity (HL-60 [1]) | Activity (HL-60 (Homo sapiens)) | EC50 (HL-60 [2])
OCc1ccc(-c2nn(Cc3ccccc3)c3ccccc23)o1 | Active | 3.56% | inactive | 
Cc1cc2c(o1)c(-c1ccc(C(=O)O)cc1)nn2-c1ccccc1 |  |  |  | > 20 µM
Cc1cc2c(o1)c(-c1ccc(C(=O)O)cc1)nn2Cc1ccccc1 |  |  |  | > 20 µM
Cc1cc2c(o1)c(-c1ccc(CO)cc1)nn2-c1ccccc1 |  |  |  | > 20 µM
